Experimental data reported in ChEMBL document CHEMBL3098054, “The synthesis of novel taxoids for oral administration” (Bioorg Med Chem, 2014).

Assays:
A2780 = test: Cytotoxicity against human A2780 cells at 1 uM after 72 hrs by MTT assay; type: functional; conditions: A2780, 72 h, read-out: GI
In short: (§1)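 Cells plated at 2000–5000/well, attached overnight at 37 °C. DMSO stocks (100 mM) serially diluted in medium to a final 1 µM, tested in duplicate wells. Exposure 72 h at 37 °C, 5% CO₂. MTT (5 mg/mL, 10 µL) added for 4 h. Lysis in 10% SDS / 5% isopropanol / 0.012 N HCl, then OD read at 580–680 nm.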

[1] = Efflux ratio of apparent permeability from basolateral to apical side over apical to basolateral side in human Caco2 cells at 10 uM after 90 mins by LC-MS/MS analysis; type: ADME, cell-based, Caco-2; conditions: Caco-2
In short: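 Caco-2 cells cultured 21 days on 24-well inserts, TEER >250 Ω·cm². Monolayers pre-incubated in HBSS pH 7.4 at 37 °C. Compound added to the donor side at 10 µM, 37 °C, 5% CO₂, 90 min, in the A-to-B and B-to-A directions. Donor and receiver levels measured by LC-MS/MS. Papp calculated from receiver amount, membrane area 0.7 cm², time and initial donor concentration. Efflux ratio = B–A/A–B.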

MCF7 [2] = test: Cytotoxicity against human MCF7 cells at 1 uM after 72 hrs by MTT assay; type: functional; conditions: MCF7, 72 h, read-out: GI; in short: as §1
DU-145 = test: Cytotoxicity against human DU145 cells at 1 uM after 72 hrs by MTT assay; type: functional; conditions: DU-145, 72 h, read-out: GI; in short: as §1
NCI-H460 = test: Cytotoxicity against human NCI-H460 cells at 1 uM after 72 hrs by MTT assay; type: functional; conditions: NCI-H460, 72 h, read-out: GI; in short: as §1
HeLa = test: Cytotoxicity against human HeLa cells at 1 uM after 72 hrs by MTT assay; type: functional; conditions: read-out: GI; in short: as §1
[3] = Apparent permeability from basolateral to apical side in human Caco2 cells at 10 uM after 90 mins by LC-MS/MS analysis; type: ADME, cell-based, Caco-2; conditions: Caco-2
HL-60 = test: Cytotoxicity against human HL60 cells at 1 uM after 72 hrs by MTT assay; type: functional; conditions: HL-60, 72 h, read-out: GI; in short: as §1
A-375 = test: Cytotoxicity against human A375 cells at 1 uM after 72 hrs by MTT assay; type: functional; conditions: A-375, 72 h, read-out: GI
In short: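 Cells plated at 2000–5000/well, attached overnight at 37 °C. DMSO stocks (100 mM) serially diluted in medium to a final 1 µM, tested in duplicate wells. MTT (5 mg/mL, 10 µL) added for 4 h. Lysis in 10% SDS / 5% isopropanol / 0.012 N HCl, then OD read at 580–680 nm.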

HT-29 = test: Cytotoxicity against human HT-29 cells at 1 uM after 72 hrs by MTT assay; type: functional; conditions: HT-29, 72 h, read-out: GI; in short: as §1
[4] = Apparent permeability from apical to basolateral side in human Caco2 cells at 10 uM after 90 mins by LC-MS/MS analysis; type: ADME, cell-based, Caco-2; conditions: Caco-2
MCF7 [5] = test: Cytotoxicity against human MCF7 cells after 72 hrs by MTT assay; type: functional, cell-based; conditions: MCF7, 72 h
In short: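 MCF-7 cells exposed to compound for 72 h and read by MTT. At least six replicate wells per assay, run on three separate occasions. IC₅₀ given as mean with standard deviation.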

MDR1 [6] = test: Apparent permeability from basolateral to apical side in MDCK cells expressing MDR1 at 5 uM after 90 mins; type: ADME, cell-based, Canis lupus familiaris; conditions: dog
In short: (§2)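 MDCK-MDR1 monolayers grown on polycarbonate filter Transwells, confluent 5 days after seeding, TEER >1000 Ω·cm² before use. MDCK-WT cells plated at 5.0 × 10⁴ cells/well and used after 6 days at TEER >200 Ω·cm². Transport run at 37 °C in HBSS pH 7.4 for 90 min, in both directions. Lucifer yellow permeability and TEER change served as monolayer integrity checks. Efflux ratio = Papp(B–A)/Papp(A–B).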

[7] = Apparent permeability from apical to basolateral side in wild-type MDCK cells at 5 uM after 90 mins; type: ADME, cell-based, Canis lupus familiaris; conditions: dog; in short: as §2
MDR1 [8] = test: Efflux ratio of apparent permeability from basolateral to apical side over apical to basolateral side in MDCK cells expressing MDR1 at 5 uM after 90 mins; type: ADME, cell-based, Canis lupus familiaris; conditions: dog; in short: as §2
[9] = Apparent permeability from basolateral to apical side in wild-type MDCK cells at 5 uM after 90 mins; type: ADME, cell-based, Canis lupus familiaris; conditions: dog; in short: as §2
[10] = Efflux ratio of apparent permeability from basolateral to apical side over apical to basolateral side in wild-type MDCK cells at 5 uM after 90 mins; type: ADME, cell-based, Canis lupus familiaris; conditions: dog; in short: as §2
MDR1 [11] = test: Apparent permeability from apical to basolateral side in MDCK cells expressing MDR1 at 5 uM after 90 mins; type: ADME, cell-based, Canis lupus familiaris; conditions: dog; in short: as §2

SMILES | inhibition of growth at 1 µM (A2780) [%] | efflux ratio at 1.5 h, 10 µM [1] | inhibition of growth at 1 µM (MCF7 [2]) [%] | inhibition of growth at 1 µM (DU-145) [%] | inhibition of growth at 1 µM (NCI-H460) [%] | inhibition of growth at 1 µM (HeLa) [%] | Papp B→A at 1.5 h, 10 µM [3] [×10⁻⁶ cm/s] | inhibition of growth at 1 µM (HL-60) [%] | inhibition of growth at 1 µM (A-375) [%] | inhibition of growth at 1 µM (HT-29) [%] | Papp A→B at 1.5 h, 10 µM [4] [×10⁻⁶ cm/s] | IC50 (MCF7 [5]) [nM] | Papp B→A at 1.5 h, 5 µM (MDR1 [6]) [×10⁻⁶ cm/s] | Papp A→B at 1.5 h, 5 µM [7] [×10⁻⁶ cm/s] | efflux ratio at 1.5 h, 5 µM (MDR1 [8]) | Papp B→A at 1.5 h, 5 µM [9] [×10⁻⁶ cm/s] | efflux ratio at 1.5 h, 5 µM [10] | Papp A→B at 1.5 h, 5 µM (MDR1 [11]) [×10⁻⁶ cm/s]
CO[C@H]1C(=O)[C@@]2(C)[C@H]([C@H](OC(=O)c3ccccc3)[C@]34OC(=O)O[C@H]3[C@H](OC(=O)[C@H](O)[C@@H](NC(=O)OC(C)(C)C)c3ccccc3)C(C)=C1C4(C)C)[C@]1(OC(C)=O)CO[C@@H]1C[C@@H]2O | 95 | 51 | 87.1 | 86.8 | 82.7 | 100 | 44.7 | 97.5 | 92.5 | 86.6 | 0.88 | – | – | – | – | – | – | –
COC(=O)O[C@H]1C[C@H]2OC[C@@]2(OC(C)=O)[C@H]2[C@H](OC(=O)c3ccccc3)[C@]3(O)C[C@H](OC(=O)[C@H](O)[C@@H](NC(=O)OC(C)(C)C)c4ccccc4)C(C)=C([C@@H](OC)C(=O)[C@]12C)C3(C)C | 96.4 | 5.23 | 103 | 88.5 | 89.5 | 102 | 38.8 | 97 | 97.4 | 89.7 | 6.97 | 4.97 | – | – | – | – | – | –
CO[C@H]1C(=O)[C@]2(C)[C@@H](OC(=O)N(C)C)C[C@H]3OC[C@@]3(OC(C)=O)[C@H]2[C@H](OC(=O)c2ccccc2)[C@]23OC(=O)O[C@H]2[C@H](OC(=O)[C@H](O)[C@H](CC(C)C)NC(=O)OC(C)(C)C)C(C)=C1C3(C)C | – | 2.39 | – | – | – | – | 5.74 | – | – | – | 2.4 | 21.2 | – | – | – | – | – | –
CC(=O)O[C@H]1C(=O)[C@@]2(C)[C@H]([C@H](OC(=O)c3ccccc3)[C@]34OC(=O)O[C@H]3[C@H](OC(=O)[C@H](O)[C@H](CC(C)C)NC(=O)OC(C)(C)C)C(C)=C1C4(C)C)[C@]1(OC(C)=O)CO[C@@H]1C[C@@H]2O [ORTATAXEL] | 96.4 | 6.84 | 88.7 | 90.6 | 85.5 | 99.5 | 19.2 | 96.5 | 96.7 | 87.7 | 2.8 | – | – | – | – | – | – | –
COC(=O)O[C@H]1C(=O)[C@]2(C)[C@@H](OC)C[C@H]3OC[C@@]3(OC(C)=O)[C@H]2[C@H](OC(=O)c2ccccc2)[C@]2(O)C[C@H](OC(=O)[C@H](O)[C@H](CC(C)C)NC(=O)OC(C)(C)C)C(C)=C1C2(C)C | – | – | – | – | – | 99.7 | 33.3 | – | – | – | 8.87 | 2.9 | – | – | – | – | – | –
CO[C@H]1C(=O)[C@]2(C)CC[C@H]3OC[C@@]3(OC(C)=O)[C@H]2[C@H](OC(=O)c2ccccc2)[C@]23OC(=O)O[C@H]2[C@H](OC(=O)[C@H](O)[C@@H](NC(=O)OC(C)(C)C)c2ccccc2)C(C)=C1C3(C)C | 96 | 9.56 | 86.3 | 89.1 | 84.7 | 99.9 | 25.3 | 97.7 | 94.4 | 87.3 | 2.64 | 4.49 | – | – | – | – | – | –
COC(=O)O[C@H]1C(=O)[C@]2(C)[C@@H](OC)C[C@H]3OC[C@@]3(OC(C)=O)[C@H]2[C@H](OC(=O)c2ccccc2)[C@]2(O)C[C@H](OC(=O)[C@H](O)[C@@H](NC(=O)OC(C)(C)C)c3ccccc3)C(C)=C1C2(C)C | 94.1 | 4.22 | 95.3 | 83.3 | 80.4 | 99.5 | 29.2 | 97.4 | 103 | 87.3 | 6.91 | 1.4 | – | – | – | – | – | –
CO[C@H]1C[C@H]2OC[C@@]2(OC(C)=O)[C@H]2[C@H](OC(=O)c3ccccc3)[C@]3(O)C[C@H](OC(=O)[C@H](O)[C@@H](NC(=O)OC(C)(C)C)c4ccccc4)C(C)=C([C@@H](OC(=O)N(C)C)C(=O)[C@]12C)C3(C)C | 94.8 | 4.08 | 93.5 | 84.8 | 83.3 | 99.8 | 33.1 | 97.2 | 87.7 | 87.9 | 8.11 | 1.58 | – | – | – | – | – | –
COC(=O)O[C@H]1C[C@H]2OC[C@@]2(OC(C)=O)[C@H]2[C@H](OC(=O)c3ccccc3)[C@]3(O)C[C@H](OC(=O)[C@H](O)[C@H](CC(C)C)NC(=O)OC(C)(C)C)C(C)=C([C@@H](OC)C(=O)[C@]12C)C3(C)C | – | – | – | – | – | 100 | 36.4 | – | – | – | 7.16 | 2.81 | – | – | – | – | – | –
CO[C@H]1C[C@H]2OC[C@@]2(OC(C)=O)[C@H]2[C@H](OC(=O)c3ccccc3)[C@]3(O)C[C@H](OC(=O)[C@H](O)[C@H](CC(C)C)NC(=O)OC(C)(C)C)C(C)=C([C@@H](OC(=O)N(C)C)C(=O)[C@]12C)C3(C)C | – | – | – | – | – | 101 | 32.6 | – | 89 | – | 8.17 | 1.7 | – | – | – | – | – | –
C[C@H]1O[C@@H](O[C@H]2[C@@H](O)C[C@H](O[C@H]3[C@@H](O)C[C@H](O[C@H]4CC[C@@]5(C)[C@H](CC[C@@H]6[C@@H]5C[C@@H](O)[C@]5(C)[C@@H](C7=CC(=O)OC7)CC[C@]65O)C4)O[C@@H]3C)O[C@@H]2C)C[C@H](O)[C@@H]1O [DIGOXIN] | – | – | – | – | – | – | – | – | – | – | – | – | 12.4 | 0.35 | 65.5 | 8.06 | 22.7 | 0.19
CO[C@H]1C(=O)[C@]2(C)[C@@H](OC)C[C@H]3OC[C@@]3(OC(C)=O)[C@H]2[C@H](OC(=O)c2ccccc2)[C@]23OC(=O)O[C@H]2[C@H](OC(=O)[C@H](O)[C@@H](NC(=O)OC(C)(C)C)c2ccccc2)C(C)=C1C3(C)C | 94.7 | 6.42 | 93.5 | 84.7 | 82.2 | 98.2 | 18.2 | 95.9 | 89.8 | 89 | 2.83 | 2.1 | – | – | – | – | – | –
CO[C@H]1C(=O)[C@]2(C)CC[C@H]3OC[C@@]3(OC(C)=O)[C@H]2[C@H](OC(=O)c2ccccc2)[C@]2(O)C[C@H](OC(=O)[C@H](O)[C@H](CC(C)C)NC(=O)OC(C)(C)C)C(C)=C1C2(C)C | – | 5.12 | – | – | – | 99.3 | 38.6 | – | – | – | 7.17 | 3.06 | – | – | – | – | – | –
COC(=O)O[C@H]1C[C@H]2OC[C@@]2(OC(C)=O)[C@H]2[C@H](OC(=O)c3ccccc3)[C@]34OC(=O)O[C@H]3[C@H](OC(=O)[C@H](O)[C@H](CC(C)C)NC(=O)OC(C)(C)C)C(C)=C([C@@H](OC)C(=O)[C@]12C)C4(C)C | – | 7.81 | – | – | – | – | 7.16 | – | – | – | 0.92 | 2.94 | – | – | – | – | – | –
